# ChEMBL document CHEMBL5649170, “Sustained microglial depletion with CSF1R inhibitor impairs parenchymal plaque development in an Alzheimer's disease model” (Nat Commun, 2019)
# Active and inactive are the calls of the source. The rule behind the calls is not given here.
# Experiments:
# [1] = Effect on Cx3cr1 gene expression in wild type mouse cortex at 1200 ppm administered as rodent chow starting from 1.5 months and measured after 7 months by RNA-Seq analysis (reference value: 9.334 to 12.119); assay type: functional; details: route po, time 5.5 months, 4015 h
# [2] = Prevention of Kcnq3 gene downregulation in 5XFAD mouse hippocampus assessed as percent change in Reads Per kilo base per Million mapped reads at 1200 ppm administered as rodent chow starting from 1.5 months and measured after 7 months by RNA-Seq analysis (reference value: 55.386 to 68.581 %); assay type: functional; details: route po, time 5.5 months, 4015 h
# Ephrin type-A receptor 1 = Ephrin type-A receptor 1 (Homo sapiens, UniProt P21709); test: Inhibition of EPHA1 (unknown origin)
# Sequence of Ephrin type-A receptor 1 (P21709 whole entry): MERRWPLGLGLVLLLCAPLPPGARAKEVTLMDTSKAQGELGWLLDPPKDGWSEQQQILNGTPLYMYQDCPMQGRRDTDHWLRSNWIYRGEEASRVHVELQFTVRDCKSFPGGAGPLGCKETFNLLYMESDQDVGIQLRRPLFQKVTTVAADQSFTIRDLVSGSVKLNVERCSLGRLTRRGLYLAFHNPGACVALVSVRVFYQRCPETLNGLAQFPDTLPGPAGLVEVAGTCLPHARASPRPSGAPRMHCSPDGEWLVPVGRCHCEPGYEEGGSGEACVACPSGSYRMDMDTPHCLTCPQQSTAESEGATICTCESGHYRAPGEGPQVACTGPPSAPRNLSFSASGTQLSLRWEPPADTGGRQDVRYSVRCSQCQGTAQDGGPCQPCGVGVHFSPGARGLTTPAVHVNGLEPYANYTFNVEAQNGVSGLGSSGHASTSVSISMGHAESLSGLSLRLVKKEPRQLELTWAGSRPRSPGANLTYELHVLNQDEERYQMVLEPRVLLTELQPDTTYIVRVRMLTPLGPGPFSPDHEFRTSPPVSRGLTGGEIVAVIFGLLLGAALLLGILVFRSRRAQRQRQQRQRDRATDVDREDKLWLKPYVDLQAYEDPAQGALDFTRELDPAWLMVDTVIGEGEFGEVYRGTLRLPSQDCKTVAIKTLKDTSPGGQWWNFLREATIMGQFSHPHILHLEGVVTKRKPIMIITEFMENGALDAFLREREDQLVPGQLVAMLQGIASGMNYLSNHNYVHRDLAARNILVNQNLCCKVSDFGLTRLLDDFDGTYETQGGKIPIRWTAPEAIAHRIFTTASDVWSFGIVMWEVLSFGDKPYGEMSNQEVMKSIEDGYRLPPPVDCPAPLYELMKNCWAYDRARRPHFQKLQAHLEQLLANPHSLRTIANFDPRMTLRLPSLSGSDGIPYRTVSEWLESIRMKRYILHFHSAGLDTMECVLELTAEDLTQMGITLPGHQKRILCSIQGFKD
# [3] = target: Platelet-derived growth factor receptor beta (Homo sapiens, UniProt P09619); test: Inhibition of PDGFRB (unknown origin)
# Sequence of Platelet-derived growth factor receptor beta (P09619 whole entry): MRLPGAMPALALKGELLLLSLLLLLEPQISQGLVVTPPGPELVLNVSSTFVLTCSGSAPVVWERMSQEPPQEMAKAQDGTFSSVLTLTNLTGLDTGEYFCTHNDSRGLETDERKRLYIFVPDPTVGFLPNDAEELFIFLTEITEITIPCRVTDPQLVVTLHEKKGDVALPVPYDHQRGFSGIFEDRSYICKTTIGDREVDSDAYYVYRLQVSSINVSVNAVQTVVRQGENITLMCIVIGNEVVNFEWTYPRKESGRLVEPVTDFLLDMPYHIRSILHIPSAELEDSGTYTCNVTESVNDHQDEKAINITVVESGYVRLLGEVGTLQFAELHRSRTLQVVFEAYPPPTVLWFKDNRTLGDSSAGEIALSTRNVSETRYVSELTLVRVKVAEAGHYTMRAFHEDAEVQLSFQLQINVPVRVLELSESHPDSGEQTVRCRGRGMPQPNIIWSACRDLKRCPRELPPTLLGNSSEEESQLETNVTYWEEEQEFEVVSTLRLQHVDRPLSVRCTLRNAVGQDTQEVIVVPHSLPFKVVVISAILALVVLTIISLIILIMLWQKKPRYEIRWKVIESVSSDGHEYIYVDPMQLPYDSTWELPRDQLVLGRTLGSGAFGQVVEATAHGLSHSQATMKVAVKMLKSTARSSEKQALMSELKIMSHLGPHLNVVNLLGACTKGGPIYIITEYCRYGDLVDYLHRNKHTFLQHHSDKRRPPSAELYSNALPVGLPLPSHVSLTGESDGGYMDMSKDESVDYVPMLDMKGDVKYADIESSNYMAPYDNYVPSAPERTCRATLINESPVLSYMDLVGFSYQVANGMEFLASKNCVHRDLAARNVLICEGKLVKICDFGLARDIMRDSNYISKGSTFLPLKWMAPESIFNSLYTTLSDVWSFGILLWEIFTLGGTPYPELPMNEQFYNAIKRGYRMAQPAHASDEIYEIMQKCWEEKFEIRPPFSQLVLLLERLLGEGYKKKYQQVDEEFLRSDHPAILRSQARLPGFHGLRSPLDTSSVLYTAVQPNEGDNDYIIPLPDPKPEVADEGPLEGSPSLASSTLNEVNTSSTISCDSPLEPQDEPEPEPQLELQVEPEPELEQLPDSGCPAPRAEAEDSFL
# Mus musculus [4] = test: Prevention of Dlgap1 gene downregulation in 5XFAD mouse hippocampus at 1200 ppm administered as rodent chow starting from 1.5 months and measured after 7 months by Nanostring analysis; assay type: functional, tissue-based; details: route po, time 5.5 months
# [5] = target: RAC-gamma serine/threonine-protein kinase (Homo sapiens, UniProt Q9Y243); test: Inhibition of AKT3 (unknown origin)
# [6] = target: Serine/threonine-protein kinase PLK1 (Homo sapiens, UniProt P53350); test: Inhibition of PLK1 (unknown origin)
# Sequence of Serine/threonine-protein kinase PLK1 (P53350 whole entry): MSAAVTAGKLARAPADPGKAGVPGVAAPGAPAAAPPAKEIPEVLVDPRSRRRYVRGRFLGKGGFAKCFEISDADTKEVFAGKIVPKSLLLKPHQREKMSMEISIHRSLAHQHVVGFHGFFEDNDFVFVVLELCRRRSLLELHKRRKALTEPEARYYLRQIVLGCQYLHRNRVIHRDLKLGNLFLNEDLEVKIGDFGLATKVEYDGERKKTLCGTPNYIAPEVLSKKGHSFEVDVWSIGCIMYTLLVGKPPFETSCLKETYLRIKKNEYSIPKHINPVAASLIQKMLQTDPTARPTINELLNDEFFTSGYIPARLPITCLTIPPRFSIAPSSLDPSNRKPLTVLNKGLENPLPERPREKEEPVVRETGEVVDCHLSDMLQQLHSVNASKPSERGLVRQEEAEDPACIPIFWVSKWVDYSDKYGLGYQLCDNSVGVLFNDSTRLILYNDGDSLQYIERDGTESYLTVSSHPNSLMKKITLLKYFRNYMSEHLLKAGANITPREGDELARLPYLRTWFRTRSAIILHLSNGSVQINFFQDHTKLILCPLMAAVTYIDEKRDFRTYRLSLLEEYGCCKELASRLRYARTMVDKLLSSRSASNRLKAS
# Mus musculus [7] = test: Antialzheimer activity in 5XFAD mouse assessed as time to locate platform at 1200 ppm administered as rodent chow for 10 to 24 weeks by Morris water maze test (reference value: 6.5 to 60 sec); assay type: functional; details: route po, time 10-24 weeks
# In short: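 Morris water maze: a circular pool was filled with opaque water (white paint added), and mice were given four trials per acquisition day. Twenty-four hours after the last acquisition day, the platform was removed for a 60 s probe trial. Mice had been on 1200 ppm PLX5622 or control chow for 10 or 24 weeks from 1.5 months of age.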
# Mus musculus [8] = test: Antialzheimer activity in 5XFAD mouse assessed as number of Iba positive cells per FOV in somatosensory cortex at 1200 ppm administered as rodent chow starting from 1.5 months and measured after 7 months (reference value: 335 to 848); assay type: functional; details: route po, time 5.5 months, 4015 h
# [9] = target: Tyrosine-protein kinase Lyn (Homo sapiens, UniProt P07948); test: Inhibition of LYN_B (unknown origin)
# Sequence of Tyrosine-protein kinase Lyn (P07948 whole entry): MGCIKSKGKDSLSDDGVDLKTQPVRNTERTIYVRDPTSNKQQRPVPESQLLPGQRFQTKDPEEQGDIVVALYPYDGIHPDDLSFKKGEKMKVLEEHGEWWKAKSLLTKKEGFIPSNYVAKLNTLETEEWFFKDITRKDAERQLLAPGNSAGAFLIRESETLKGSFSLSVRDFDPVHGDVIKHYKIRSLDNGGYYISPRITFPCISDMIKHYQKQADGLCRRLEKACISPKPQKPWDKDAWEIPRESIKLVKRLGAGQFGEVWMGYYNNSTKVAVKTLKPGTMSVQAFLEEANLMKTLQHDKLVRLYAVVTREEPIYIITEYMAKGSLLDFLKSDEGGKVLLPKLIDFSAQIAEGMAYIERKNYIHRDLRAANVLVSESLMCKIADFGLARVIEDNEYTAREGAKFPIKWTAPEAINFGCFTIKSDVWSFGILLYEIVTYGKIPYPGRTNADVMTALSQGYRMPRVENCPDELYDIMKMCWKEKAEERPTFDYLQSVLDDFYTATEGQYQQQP
# [10] = Effect on Hexb gene expression in 5XFAD mouse thalamus at 1200 ppm administered as rodent chow starting from 1.5 months and measured after 7 months by RNA-Seq analysis (reference value: 75.322 to 93.439 RPKM); assay type: functional; details: route po, time 5.5 months, 4015 h
# Mus musculus [11] = test: Antialzheimer activity in 5XFAD mouse assessed as ApoE immunoreactivity by measuring APP volume per number of Thio-S positive deposits at 1200 ppm administered as rodent chow starting from 1.5 months and measured after 7 months by immunolabeling based confocal microscopic analysis (reference value: 6.415 to 29.760 microm3); assay type: functional; details: route po, time 5.5 months, 4015 h
# Mus musculus [12] = test: Antialzheimer activity in 5XFAD mouse assessed as reduction in myeloid cell numbers in subiculum at 1200 ppm administered as rodent chow starting from 1.5 months and measured after 7 months by immunolabeling based confocal microscopic analysis relative to control; assay type: functional; set-up: scale not given: the % may be the effect or the level left; details: route po, time 5.5 months, 4015 h
# Aurora kinase A = Aurora kinase A (Homo sapiens, UniProt O14965); test: Inhibition of AURKA (unknown origin)
# Sequence of Aurora kinase A (O14965 whole entry): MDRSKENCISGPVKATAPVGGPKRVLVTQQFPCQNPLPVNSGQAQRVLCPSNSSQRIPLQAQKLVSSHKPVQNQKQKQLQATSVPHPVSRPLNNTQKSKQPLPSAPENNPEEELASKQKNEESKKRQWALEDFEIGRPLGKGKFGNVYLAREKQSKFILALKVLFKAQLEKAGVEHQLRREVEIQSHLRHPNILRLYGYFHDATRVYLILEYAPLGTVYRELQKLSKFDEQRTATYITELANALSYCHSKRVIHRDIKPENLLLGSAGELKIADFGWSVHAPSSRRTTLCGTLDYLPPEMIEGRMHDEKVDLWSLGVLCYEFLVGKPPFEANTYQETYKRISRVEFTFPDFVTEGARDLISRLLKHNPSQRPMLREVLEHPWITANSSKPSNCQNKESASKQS
# [13] = target: T1, Macrophage colony-stimulating factor 1 receptor (Mus musculus) (UniProt P09581); test: In vivo inhibition of CSF1R in wildtype mouse assessed as iron reactivity by measuring hemosiderin intensity of prussian blue staining in […] cortex at 1200 ppm administered as rodent chow starting from 1.5 months and measured after 4 months by confocal microscopic analysis (reference value: 0.362 to 5.194 a.u.); assay type: functional; details: route po, time 2.5 months
# T1 sequence (whole entry): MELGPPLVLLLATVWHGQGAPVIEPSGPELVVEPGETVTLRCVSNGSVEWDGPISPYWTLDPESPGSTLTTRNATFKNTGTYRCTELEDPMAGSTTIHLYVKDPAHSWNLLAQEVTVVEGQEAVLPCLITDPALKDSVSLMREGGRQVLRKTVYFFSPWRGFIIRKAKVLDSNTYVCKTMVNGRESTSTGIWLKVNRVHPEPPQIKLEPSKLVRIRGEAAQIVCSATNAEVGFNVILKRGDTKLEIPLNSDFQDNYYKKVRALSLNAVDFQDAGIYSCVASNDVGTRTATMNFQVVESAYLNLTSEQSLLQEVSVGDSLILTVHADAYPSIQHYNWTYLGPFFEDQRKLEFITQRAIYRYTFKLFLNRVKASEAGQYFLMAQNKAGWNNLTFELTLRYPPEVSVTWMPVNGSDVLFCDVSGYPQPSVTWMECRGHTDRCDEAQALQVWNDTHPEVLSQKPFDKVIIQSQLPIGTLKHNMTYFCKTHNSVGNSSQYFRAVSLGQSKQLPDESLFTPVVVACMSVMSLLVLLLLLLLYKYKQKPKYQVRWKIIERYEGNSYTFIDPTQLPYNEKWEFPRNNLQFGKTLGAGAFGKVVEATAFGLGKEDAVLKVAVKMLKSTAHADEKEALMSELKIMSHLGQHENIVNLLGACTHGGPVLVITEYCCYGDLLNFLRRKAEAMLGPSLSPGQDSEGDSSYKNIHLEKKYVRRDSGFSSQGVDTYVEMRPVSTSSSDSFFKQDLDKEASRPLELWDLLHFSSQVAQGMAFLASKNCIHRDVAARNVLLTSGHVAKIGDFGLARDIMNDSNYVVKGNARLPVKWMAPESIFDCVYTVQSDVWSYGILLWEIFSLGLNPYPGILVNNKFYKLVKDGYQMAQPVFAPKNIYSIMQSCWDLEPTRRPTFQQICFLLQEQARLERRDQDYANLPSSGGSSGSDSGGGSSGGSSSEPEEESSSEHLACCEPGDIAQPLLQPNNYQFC
# In short: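 Wild-type or 5xFAD mice fed PLX5622 (1200 ppm) in AIN-76A chow from 1.5 months of age, examined in 4- and 7-month-old cohorts. Brain sections stained with a Prussian blue kit per kit instructions to detect iron deposits (microbleeds).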
# Mus musculus [14] = test: Prevention of Trem2 gene upregulation in 5XFAD mouse hippocampus at 1200 ppm administered as rodent chow starting from 1.5 months and measured after 7 months by Nanostring analysis; assay type: functional, tissue-based; details: route po, time 5.5 months
# [15] = Effect on Itgax gene expression in 5XFAD mouse cortex at 1200 ppm administered as rodent chow starting from 1.5 months and measured after 7 months by RNA-Seq analysis (reference value: 1.746 to 3.999 RPKM); assay type: functional; details: route po, time 5.5 months, 4015 h
# [16] = target: Serine/threonine-protein kinase MARK1 (Homo sapiens, UniProt Q9P0L2); test: Inhibition of MARK1 (unknown origin)
# Sequence of Serine/threonine-protein kinase MARK1 (Q9P0L2 whole entry): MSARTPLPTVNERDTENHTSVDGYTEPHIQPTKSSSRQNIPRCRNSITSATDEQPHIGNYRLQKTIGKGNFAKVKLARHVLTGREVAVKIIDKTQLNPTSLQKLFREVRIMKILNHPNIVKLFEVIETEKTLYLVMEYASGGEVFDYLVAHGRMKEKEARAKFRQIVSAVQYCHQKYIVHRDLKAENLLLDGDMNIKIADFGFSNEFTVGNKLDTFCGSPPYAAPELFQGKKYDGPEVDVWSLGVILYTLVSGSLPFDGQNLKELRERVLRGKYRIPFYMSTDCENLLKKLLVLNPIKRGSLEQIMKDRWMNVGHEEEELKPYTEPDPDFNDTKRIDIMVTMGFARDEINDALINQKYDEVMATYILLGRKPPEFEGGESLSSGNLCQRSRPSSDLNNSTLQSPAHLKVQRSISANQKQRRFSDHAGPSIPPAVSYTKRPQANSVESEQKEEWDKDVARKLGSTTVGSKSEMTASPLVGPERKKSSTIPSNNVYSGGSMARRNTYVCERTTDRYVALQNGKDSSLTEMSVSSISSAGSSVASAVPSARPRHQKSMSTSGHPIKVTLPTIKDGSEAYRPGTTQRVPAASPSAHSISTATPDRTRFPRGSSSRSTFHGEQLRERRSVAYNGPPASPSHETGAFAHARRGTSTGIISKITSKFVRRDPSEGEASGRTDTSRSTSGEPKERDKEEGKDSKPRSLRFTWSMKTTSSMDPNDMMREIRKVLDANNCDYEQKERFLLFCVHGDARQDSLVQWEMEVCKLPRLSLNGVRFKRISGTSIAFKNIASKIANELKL
# Mus musculus [17] = test: Prevention of Gls gene downregulation in 5XFAD mouse hippocampus at 1200 ppm administered as rodent chow starting from 1.5 months and measured after 7 months by Nanostring analysis; assay type: functional, tissue-based; details: route po, time 5.5 months
# [18] = Effect on Cx3cr1 gene expression in 5XFAD mouse thalamus at 1200 ppm administered as rodent chow starting from 1.5 months and measured after 7 months by RNA-Seq analysis (reference value: 15.006 to 17.756 RPKM); assay type: functional; details: route po, time 5.5 months, 4015 h
# [19] = Effect on Hexb gene expression in wild type mouse thalamus at 1200 ppm administered as rodent chow starting from 1.5 months and measured after 7 months by RNA-Seq analysis (reference value: 45.201 to 52.726 RPKM); assay type: functional; details: route po, time 5.5 months, 4015 h
# [20] = target: Casein kinase I isoform gamma-3 (Homo sapiens, UniProt Q9Y6M4); test: Inhibition of CSNK1G3 (unknown origin)
# Sequence of Casein kinase I isoform gamma-3 (Q9Y6M4 whole entry, canonical isoform): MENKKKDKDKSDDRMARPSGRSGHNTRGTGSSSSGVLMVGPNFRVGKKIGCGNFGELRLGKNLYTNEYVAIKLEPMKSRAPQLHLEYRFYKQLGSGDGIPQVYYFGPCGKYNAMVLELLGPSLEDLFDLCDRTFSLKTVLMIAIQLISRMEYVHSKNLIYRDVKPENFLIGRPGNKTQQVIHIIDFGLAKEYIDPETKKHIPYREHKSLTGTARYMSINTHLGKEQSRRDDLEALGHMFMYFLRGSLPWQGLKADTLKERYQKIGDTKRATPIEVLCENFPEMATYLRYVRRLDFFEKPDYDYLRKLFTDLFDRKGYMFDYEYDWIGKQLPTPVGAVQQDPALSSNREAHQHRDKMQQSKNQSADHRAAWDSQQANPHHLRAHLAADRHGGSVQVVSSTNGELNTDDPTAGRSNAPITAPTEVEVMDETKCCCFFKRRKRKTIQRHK
smiles,measurement,setting,value
COc1ncc(F)cc1CNc1ccc(Cc2c[nH]c3ncc(C)cc23)c(F)n1 [PLX-5622],Activity,[1],0 RPKM
same,Activity,[2],68.859%
same,IC50,Ephrin type-A receptor 1,> 1 µM
same,IC50,[3],> 1 µM
same,Activity,Mus musculus [4],Active
same,IC50,[5],> 1 µM
same,IC50,[6],> 1 µM
same,Time,Mus musculus [7],9.2 s
same,Activity,Mus musculus [8],0
same,IC50,[9],> 1 µM
same,Activity,[10],10.635 RPKM
same,Activity,Mus musculus [11],10.459 um3
same,Activity,Mus musculus [12],77%
same,IC50,Aurora kinase A,> 1 µM
same,Flu intensity,[13],0.1 a.u.
same,Activity,Mus musculus [14],Active
same,Activity,[15],0.086 RPKM
same,IC50,[16],> 1 µM
same,Activity,Mus musculus [17],Active
same,Activity,[18],0.179 RPKM
same,Activity,[19],10.895 RPKM
same,IC50,[20],> 1 µM
